The values that follow come from publication PMC7569488 (Science signaling, 2020).

Where a chain is given by its changes, count along the chain named.

In data set [1] the target is T1, MKP5-CD (Homo sapiens, UniProt Q9Y6W6).
T1 sequence (Q9Y6W6 320-467): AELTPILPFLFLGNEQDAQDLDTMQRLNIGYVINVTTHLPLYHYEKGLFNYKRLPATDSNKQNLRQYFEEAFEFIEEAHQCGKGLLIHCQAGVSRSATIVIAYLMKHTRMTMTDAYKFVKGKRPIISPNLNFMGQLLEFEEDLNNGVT
Nature of the data set: Malachite green phosphatase assay with p38α MAPK phosphopeptide substrate. It is filed as biochemical.

The target of the next data set is T2, PTP-1B (Homo sapiens, UniProt P18031).
T2 sequence (P18031 1-435): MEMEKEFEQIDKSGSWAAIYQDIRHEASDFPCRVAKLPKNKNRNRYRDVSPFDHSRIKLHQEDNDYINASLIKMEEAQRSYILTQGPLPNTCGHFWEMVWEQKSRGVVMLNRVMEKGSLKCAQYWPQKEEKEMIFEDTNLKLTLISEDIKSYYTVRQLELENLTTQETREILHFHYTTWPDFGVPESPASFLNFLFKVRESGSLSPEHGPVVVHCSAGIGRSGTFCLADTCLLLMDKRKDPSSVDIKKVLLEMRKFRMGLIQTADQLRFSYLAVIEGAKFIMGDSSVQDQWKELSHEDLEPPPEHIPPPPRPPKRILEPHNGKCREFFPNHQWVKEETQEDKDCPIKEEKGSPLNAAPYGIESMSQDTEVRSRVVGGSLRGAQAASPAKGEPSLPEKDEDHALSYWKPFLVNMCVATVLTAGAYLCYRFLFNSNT
Nature of the data set: Phosphatase selectivity assay, PTP-1B. It is filed as biochemical.

In the next data set the test system is MKP3. Nature of the data set: DiFMUP phosphatase assay, MKP3. It is filed as biochemical. As to conditions: DiFMUP substrate.
In the next data set the test system is MKP7. Description: p38α MAPK phosphopeptide phosphatase assay, MKP7. It is filed as biochemical. Conditions: p38α MAPK phosphopeptide substrate. The gist of the method:
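MKP7-CD (residues 156-301) and MKP5-CD were E. coli-expressed and thrombin-cleaved. Each was assayed with the p38α MAPK diphosphopeptide DDE(Nle)(pT)G(pY)VATR, and released phosphate was detected by malachite green. Activity was normalized to DMSO control and fit to a hyperbolic inhibition equation. The IC50 for MKP7-CD was compared with the IC50 for MKP5-CD.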

Data set [2] has as its target T1, MKP5-CD. Description: Phosphate sensor steady-state kinetic assay with full-length p38α MAPK substrate. It is filed as biochemical.
Data set [3] deals with T1, MKP5-CD. Nature of the data set: DiFMUP steady-state kinetic assay. It counts as biochemical. Conditions: DiFMUP substrate.
In data set [4] the target is T1, MKP5-CD. Nature of the data set: Transient stopped-flow kinetic assay with DiFMUP. It counts as biochemical.
Another data set concerns the target T3, MKP5 single mutant M431L (Homo sapiens, UniProt Q9Y6W6, M431L).
T3 sequence (Q9Y6W6 320-467 M431L): T1 sequence (Q9Y6W6 320-467) with M112L
Description: Malachite green assay, MKP5 M431L mutant. It is filed as biochemical.

Another data set has as its target T4, MKP5 single mutant T432D (Homo sapiens, UniProt Q9Y6W6, T432D).
T4 sequence (Q9Y6W6 320-467 T432D): T1 sequence (Q9Y6W6 320-467) with T113D
Description: Malachite green assay, MKP5 T432D mutant. It counts as biochemical.

The target in data set [5] is T5, MKP5 M431L/T432D double mutant (Homo sapiens, UniProt Q9Y6W6, M431L/T432D).
T5 sequence (Q9Y6W6 320-467 M431L/T432D): T1 sequence (Q9Y6W6 320-467) with M112L, T113D
Nature of the data set: Malachite green assay, MKP5 M431L/T432D double mutant. Conditions: p38α MAPK phosphopeptide. It is filed as biochemical.

The subject of data set [6] is MKP5-CD Tyr^435 mutants (alanine, serine, tryptophan). Description: Binding and inhibition experiments with Tyr435 mutants. It counts as biochemical, human. As to conditions: Y435A, Y435S, Y435W.
The subject of data set [7] is MKP5 mutants M431L, T432D and M431L/T432D. Nature of the data set: Binding affinity for Met431/Thr432 mutants. On the set-up: species or system human.
Data set [8] deals with p38α MAPK. Description: p38α MAPK activation in C2C12 myoblasts. It is filed as cell-based, mouse. Conditions: highest concentration of Compound 1, dose-dependent. The method, boiled down:
(§1)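 C2C12 myoblasts (ATCC) were treated with test compound (0, 10, 25, 50 μM) overnight, serum-starved 4 h, lysed and immunoblotted. Antibodies: phospho-ERK1/2 Thr202/Tyr204, phospho-JNK Thr183/Tyr185, phospho-p38α Thr180/Tyr182, plus the matching total proteins. The pMAPK/MAPK ratio was quantified by direct fluorescence imaging. Four independent experiments; means ± SEM; two-tailed t-test.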

Data set [9] has as its system JNK. Description: JNK activation in C2C12 myoblasts. It is filed as cell-based, mouse. As to conditions: highest concentration of Compound 1. The method, boiled down: as §1
Data set [10] has as its system ERK1/2. Nature of the data set: ERK1/2 activation in C2C12 myoblasts. It is filed as cell-based, mouse. Conditions: even at the highest concentration. The gist of the method: as §1
Data set [11] has as its system C2C12 myoblasts. Description: C2C12 myoblast proliferation. It is filed as cell-based, mouse. Conditions: C2C12, 72 hr.
The test system of data set [12] is C2C12 myoblasts. Nature of the data set: C2C12 myoblast differentiation. It is filed as cell-based, mouse. As to conditions: C2C12, 72 h. The method, boiled down:
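C2C12 myoblasts were plated in growth medium, then switched to DMEM with 0.1% FBS, 5 μg/mL insulin and 5 μg/mL selenium, plus DMSO vehicle or test compound. Differentiation ran 72 hr. Cells were stained with MF20 antibody (myosin heavy chain) and DAPI. Fusion index = % of nuclei in myotubes with ≥2 nuclei over total nuclei, counted from ≥10 fields. Means ± SEM; two-tailed t-test.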

For another data set, the system named is Smad2. Nature of the data set: TGF-β1-mediated Smad2 phosphorylation in MEFs. It is filed as cell-based, mouse. As to conditions: TGF-β1 1 ng/ml 10 minutes.
In data set [13] the test system is p38α MAPK. Nature of the data set: p38α MAPK phosphorylation in MEFs. It is filed as cell-based, mouse. The gist of the method: (§2)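 Mouse embryo fibroblasts were derived from Mkp5+/+ and Mkp5−/− embryos (days 13-14) and spontaneously immortalized. Cells were treated with test compound overnight, serum-starved 4 h, then stimulated with TGF-β1 (1 ng/ml) for 10 min. Lysates were immunoblotted for phospho- and total MAPK, and the ratio was quantified by fluorescence imaging. 3-6 independent experiments; means ± SEM; t-test.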

Data set [14] concerns JNK. Nature of the data set: JNK phosphorylation in MEFs. It counts as cell-based, mouse. The gist of the method:
as §2

Data set [15] deals with ERK1/2. Nature of the data set: ERK1/2 phosphorylation in MEFs. Conditions: Mkp5−/− MEFs. It counts as cell-based, mouse. The gist of the method:
as §2

A further data set can be described thus: Solubility. It is filed as physicochemical.
The subject of the next data set is MKP3 and MKP1. Conditions: cited from earlier work.

By IC50 is commonly meant the concentration that inhibits the measured activity by half. Read a high IC50 as weaker potency in that assay. As usually defined, the Ki is the equilibrium dissociation constant of an inhibitor or competing ligand from its target. The low end stands for a stronger hold on the target, the high end for a looser hold on the target. For the compound `CSc1scc2c1-c1nc(SCC(=O)C(C)(C)C)ncc1CC2` [Compound 1, 3,3-dimethyl-1-((9-(methylthio)-5,6-dihydrothieno[3,4-h]quinazolin-2-yl)thio)butan-2-one], the IC50 at MKP5-CD [1] (IC50 against MKP5-CD, p38α MAPK phosphopeptide substrate) is ~3.9 µM; at PTP-1B it was > 100 µM; against MKP5 single mutant M431L it was 99 µM; against MKP5 single mutant T432D it was 61 µM. In addition, at MKP5-CD [1] (p38α MAPK phosphopeptide), the “extent of inhibition of MKP5-CD phosphatase activity” value was “did not fully inhibit”. For the same compound, the “increase in IC50 for MKP3 relative to MKP5” value in the data set with MKP3 is given as “at least 16 fold”. The “increase in IC50 for MKP7 relative to MKP5” value with MKP7 was “at least 16 fold”. On MKP5-CD [2], this compound returned a Ki of 8.9 ± 2.2 µM. Also, the “α (mixed-mechanism inhibition)” value on MKP5-CD [2] (full-length p38α MAPK substrate) is “≈ 17.4”. Also, the “α (mixed mechanism of inhibition)” value on MKP5-CD [3] was 4.2. Also, the “fold change of burst rate (k1)” value at MKP5-CD [4] (20 and 40 μM Compound 1) was found to be 7 fold. Besides, the “burst rate (k1) in the presence of Compound 1” value at MKP5-CD [4] (20 and 40 μM Compound 1 (8.4 ± 0.2 s^−1 without)) amounted to 1.2 ± 0.02 s⁻¹. Further, the “inhibition of MKP5 M431L/T432D double mutant” value in data set [5] is “nearly abolished inhibition”. The “binding to and inhibition of Tyr435 mutants” value in data set [6] was “capable of binding to and inhibiting the activity of only the Y435W mutant”. Also, in [7], the “binding affinity for M431L, T432D and M431L/T432D mutants” value is given as “Concomitant reductions in the binding affinity”. For the same compound, in the data set with p38α MAPK [8], the “activation of p38α MAPK” value was “up to 4 fold”. In addition, in the data set on JNK [9], the JNK activation result was “up to 2 fold”. Besides, in the data set with ERK1/2 [10], the “activation of ERK1/2” value was “did not alter the activation of ERK1/2”. The “myoblast proliferation (BrdU-positive cells)” value in the data set on C2C12 myoblasts [11] is “did not affect C2C12 myoblast proliferation”. In addition, the “myoblast differentiation (myotube fusion index)” value in the data set on C2C12 myoblasts [12] is listed as “significantly increased”. In addition, the “TGF-β1-mediated Smad2 phosphorylation” value with Smad2 (Mkp5+/+ MEFs) is on record as “inhibited TGF-β1-mediated Smad2 phosphorylation”; in the data set on Smad2 (Mkp5−/− MEFs), “failed to inhibit Smad2 phosphorylation further”. The “phosphorylation of p38α MAPK” value in the data set on p38α MAPK [13] (Mkp5−/− MEFs) was “did not result in additional phosphorylation”; in the data set with p38α MAPK [13] (wild type MEFs) it was “dose-dependent increase”. The “phosphorylation of JNK” value in the data set with JNK [14] (Mkp5−/− MEFs) is “did not result in additional phosphorylation”; in the data set with JNK [14] (wild type MEFs), “dose-dependent increase”. The ERK1/2 phosphorylation result with ERK1/2 [15] was “unaffected”. Besides, the solubility entry in the data set “Solubility” was “modest solubility”.

Regarding `O=C1/C(=C/c2ccccc2)C(NC2CCCCC2)c2ccccc21` (centres unmarked) [BCI], the “relative potency MKP3 versus MKP1” value in the data set on MKP3 and MKP1 is given as “relative equipotency”.
